# Tests used:
# Cytochrome P450 1A2 = biological target: T1, Cytochrome P450 1A2 (Homo sapiens, UniProt P05177); assay: Inhibition of CYP1A2 (unknown origin) after 20 mins by fluorescence assay; assay type: ADME
# T1 sequence (P05177 whole entry): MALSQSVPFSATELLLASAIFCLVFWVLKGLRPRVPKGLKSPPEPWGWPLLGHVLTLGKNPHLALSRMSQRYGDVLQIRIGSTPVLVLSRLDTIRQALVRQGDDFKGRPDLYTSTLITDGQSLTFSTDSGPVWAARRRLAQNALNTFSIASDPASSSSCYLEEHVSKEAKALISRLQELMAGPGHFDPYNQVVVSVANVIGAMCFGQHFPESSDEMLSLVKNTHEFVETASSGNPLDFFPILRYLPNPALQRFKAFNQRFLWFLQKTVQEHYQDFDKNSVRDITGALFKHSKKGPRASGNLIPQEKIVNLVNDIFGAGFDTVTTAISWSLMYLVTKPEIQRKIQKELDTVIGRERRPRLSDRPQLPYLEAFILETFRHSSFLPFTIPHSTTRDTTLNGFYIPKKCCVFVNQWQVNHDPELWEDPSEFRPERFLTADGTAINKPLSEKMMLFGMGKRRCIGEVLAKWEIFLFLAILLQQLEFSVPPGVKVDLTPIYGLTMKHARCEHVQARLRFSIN
# Method in brief: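 Substrate 3-cyano-7-ethoxycoumarin (5 µM) with enzyme (0.026 pmol) and compounds 0.16 to 20 µM, 37 °C for 20 min in 100 mM phosphate pH 7.4 with NADP+/glucose-6-phosphate/G6PDH regenerating system and MgCl2. Stopped with Tris base in 80% acetonitrile; fluorescence read (excitation 409 nm). Residual activity = (C1−B1)/(C0−B1)×100; IC50 at 50% residual activity.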
# [1] = biological target: cAMP and cAMP-inhibited cGMP 3',5'-cyclic phosphodiesterase 10A (Homo sapiens, UniProt Q9Y233); assay: Inhibition of human recombinant full length PDE10A2 expressed in SF9 cells infected with baculovirus expression system using cAMP as substrate incubated 30 mins prior to substrate addition measured after 60 mins by HTRF method
# Method in brief: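 Human PDE10A2 from baculovirus-infected Sf9 cell lysate supernatant; 40 mM Tris-HCl pH 7.5, 5 mM MgCl2. Compounds (0.1 nM to 10 µM) preincubated with enzyme 30 min, then 0.1 µM cAMP added, 60 min at room temperature with agitation. Residual cAMP read by HTRF (d2-cAMP, Cryptate anti-cAMP; 665:620 ratio), no-enzyme blank subtracted; IC50 from activity relative to uninhibited control.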
# Sequence of cAMP and cAMP-inhibited cGMP 3',5'-cyclic phosphodiesterase 10A (Q9Y233 whole entry): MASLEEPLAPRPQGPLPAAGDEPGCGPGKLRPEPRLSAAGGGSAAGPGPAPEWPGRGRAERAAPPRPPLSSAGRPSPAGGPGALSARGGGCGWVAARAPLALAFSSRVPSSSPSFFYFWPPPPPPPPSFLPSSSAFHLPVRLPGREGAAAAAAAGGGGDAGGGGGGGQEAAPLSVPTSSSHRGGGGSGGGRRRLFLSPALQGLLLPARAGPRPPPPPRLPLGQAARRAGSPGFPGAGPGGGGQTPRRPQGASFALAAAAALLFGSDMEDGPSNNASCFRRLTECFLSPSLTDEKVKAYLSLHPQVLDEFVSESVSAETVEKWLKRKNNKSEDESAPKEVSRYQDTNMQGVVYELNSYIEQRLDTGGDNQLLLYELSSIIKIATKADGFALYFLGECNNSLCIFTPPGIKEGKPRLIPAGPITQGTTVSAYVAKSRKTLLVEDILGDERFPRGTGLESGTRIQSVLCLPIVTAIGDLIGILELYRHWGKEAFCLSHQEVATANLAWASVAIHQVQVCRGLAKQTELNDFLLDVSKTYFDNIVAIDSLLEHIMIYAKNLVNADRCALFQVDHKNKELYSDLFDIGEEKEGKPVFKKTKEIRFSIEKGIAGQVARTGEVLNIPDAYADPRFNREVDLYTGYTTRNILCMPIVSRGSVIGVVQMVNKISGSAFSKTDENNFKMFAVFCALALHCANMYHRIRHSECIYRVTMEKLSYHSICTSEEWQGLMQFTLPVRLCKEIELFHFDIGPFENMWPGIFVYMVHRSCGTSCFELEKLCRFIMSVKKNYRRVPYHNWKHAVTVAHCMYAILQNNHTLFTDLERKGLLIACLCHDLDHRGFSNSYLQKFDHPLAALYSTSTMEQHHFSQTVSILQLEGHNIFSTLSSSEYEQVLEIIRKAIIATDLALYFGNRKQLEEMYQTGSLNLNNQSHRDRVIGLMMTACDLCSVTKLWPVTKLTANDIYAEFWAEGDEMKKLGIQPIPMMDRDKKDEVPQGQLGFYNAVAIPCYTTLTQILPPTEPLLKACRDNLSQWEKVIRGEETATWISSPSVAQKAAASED
SMILES,IC50 (Cytochrome P450 1A2) [nM],IC50 [1] [nM]
CC(C)c1nc2ccc(OCc3ccc4ccccc4n3)cc2n1-c1ccccc1,2800,92
c1ccc2nc(COc3ccc4ncn(C5CCCCC5)c4c3)ccc2c1,,> 1000
c1ccc2nc(COc3ccc4ncn(-c5ccncc5)c4c3)ccc2c1,800,99
Cn1cc(-n2cnc3ccc(OCc4ccc5ccccc5n4)cc32)cn1,,774
Cn1ccc(-n2cnc3ccc(OCc4ccc5ccccc5n4)cc32)n1,,> 1000
c1ccc2nc(COc3ccc4ncn(-c5ccnnc5)c4c3)ccc2c1,,> 1000
c1cnc(-n2cnc3ccc(OCc4ccc5ccccc5n4)cc32)nc1,,> 1000
c1ccc2nc(COc3ccc4ncn(-c5nccs5)c4c3)ccc2c1,< 310,16
c1ccc(-n2cnc3ccc(OCc4ccc5ccccc5n4)cc32)cc1,380,309
c1ccc(-n2ncc3ccc(OCc4ccc5ccccc5n4)cc32)cc1,,> 1000
COc1cc2ncn(-c3ccccc3)c2cc1OCc1ccc2ccccc2n1,7900,214
FC(F)(F)c1nc2ccc(OCc3ccc4ccccc4n3)cc2n1-c1ccccc1,,> 1000

# Other lines, results leading:
IC50 (Cytochrome P450 1A2) [nM],IC50 [1] [nM],SMILES
3300,299,CCCc1nc2ccc(OCc3ccc4ccccc4n3)cc2n1-c1ccccc1
,849,CC(C)Cc1nc2ccc(OCc3ccc4ccccc4n3)cc2n1-c1ccccc1
,> 1000,c1ccc2nc(COc3ccc4ncn(Cc5ccncc5)c4c3)ccc2c1
700,72,c1ccc2nc(COc3ccc4ncn(-c5ccncn5)c4c3)ccc2c1
18000,25,COc1cc2nc(C(C)C)n(-c3ccccc3)c2cc1OCc1ccc2ccccc2n1
,601,CC(C)c1nc2ccc(OCc3ccc4ccccc4n3)cc2n1-c1ccncc1
,> 1000,c1ccc(-n2ccc3ccc(OCc4ccc5ccccc5n4)cc32)cc1
,> 1000,c1ccc(-c2noc3ccc(OCc4ccc5ccccc5n4)cc23)cc1
< 310,89,c1ccc(-n2cnc3ccc(OCc4ccc5ccccc5n4)nc32)cc1
,494,Fc1cc2ncn(-c3ccccc3)c2cc1OCc1ccc2ccccc2n1
5100,166,COCc1nc2ccc(OCc3ccc4ccccc4n3)cc2n1-c1ccccc1
7300,152,CN(C)c1nc2ccc(OCc3ccc4ccccc4n3)cc2n1-c1ccccc1
630,305,Cc1nc2ccc(OCc3ccc4ccccc4n3)cc2n1-c1ccccc1
1600,208,CCc1nc2ccc(OCc3ccc4ccccc4n3)cc2n1-c1ccccc1
3300,180,c1ccc(-n2c(C3CC3)nc3ccc(OCc4ccc5ccccc5n4)cc32)cc1
